Reference: the array DNA melting data of Ke et al. (doi:10.1101/2024.01.08.574731)

Columns and labels:
[1] = folding enthalpy; higher = less favourable; fluorescence melt of hairpins on a sequencing array, two-state fit; settings: sodium 0.088 M
Outline: (§1)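 On a sequenced MiSeq flow cell, library hairpins with annealed Cy3 and quencher oligos were imaged for Cy3 fluorescence in 2.5 °C steps up to 60 °C, in 50 mM Na-HEPES pH 8.0, 25 mM NaCl. Normalisation used pre-quench Cy3 and control constructs. Bootstrapped two-state fits gave melting temperature and folding enthalpy, combined by inverse variance across four replicates and with fitted temperatures raised by 9.35 °C to match UV melts.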

[2] = melting temperature; fluorescence melt of hairpins on a sequencing array, two-state fit, raised by 9.35 °C to match UV melts; settings: sodium 0.088 M
Outline: as §1

| Sequence | folding enthalpy [1] | Tm [2] |
| --- | --- | --- |
| GATCTCCAAGAGATC ((((((...)))))) | -30.2 kcal/mol | 49.8 °C |
| GATCTCCAATGAGATC ((((((....)))))) | -34.2 kcal/mol | 51.3 °C |
| GATCTCCACGGAGATC ((((((....)))))) | -39.2 kcal/mol | 55.9 °C |
| GATCTCCATAGAGATC ((((((....)))))) | -33.4 kcal/mol | 56.8 °C |
| GATCTCCCGGGAGATC ((((((....)))))) | -52.9 kcal/mol | 58.3 °C |
| GATCTCCGCAGAGATC ((((((....)))))) | -34.6 kcal/mol | 57.8 °C |
| GATCTCCGGAGAGATC ((((((....)))))) | -39.4 kcal/mol | 52.7 °C |
| GATCTCCGTCGAGATC ((((((....)))))) | -41.3 kcal/mol | 51 °C |
| GATCTCCGTTGAGATC ((((((....)))))) | -35.6 kcal/mol | 52.6 °C |
| GATCTCCTCCGAGATC ((((((....)))))) | -42.5 kcal/mol | 51.4 °C |
| GATCTCCTTGGAGATC ((((((....)))))) | -47.6 kcal/mol | 60.5 °C |
| GATCTCGACTGAGATC ((((((....)))))) | -45.9 kcal/mol | 55.8 °C |
| GATCTCGATCGAGATC ((((((....)))))) | -48.5 kcal/mol | 56.9 °C |
| GATCTCGCATGAGATC ((((((....)))))) | -44.8 kcal/mol | 61.6 °C |
| GATCTCGCCTGAGATC ((((((....)))))) | -36.8 kcal/mol | 54 °C |
| GATCTCGCGGGAGATC ((((((....)))))) | -33.1 kcal/mol | 52.4 °C |
| GATCTCGCTCGAGATC ((((((....)))))) | -44.8 kcal/mol | 57.5 °C |
| GATCTCGGAAACGAGATC (((((((....))))))) | -45.5 kcal/mol | 64.3 °C |
| GATCTCGGAGAGATC ((((((...)))))) | -33.3 kcal/mol | 67.4 °C |
| GATCTCGGGAGAGATC ((((((....)))))) | -41.6 kcal/mol | 63.2 °C |
| GATCTCGGTCGAGATC ((((((....)))))) | -41.5 kcal/mol | 56.2 °C |
| GATCTCGGTGAGATC ((((((...)))))) | -12.9 kcal/mol | 55.9 °C |
| GATCTCGTAAGAGATC ((((((....)))))) | -35.3 kcal/mol | 68.4 °C |
| GATCTCGTATGAGATC ((((((....)))))) | -46.5 kcal/mol | 59.2 °C |

| Sequence | folding enthalpy [1] | Tm [2] |
| --- | --- | --- |
| GATCTCGTGAGAGATC ((((((....)))))) | -31 kcal/mol | 66.9 °C |
| GATCTCGTTAGAGATC ((((((....)))))) | -39.9 kcal/mol | 65.1 °C |
| GATCTCGTTTGAGATC ((((((....)))))) | -32.9 kcal/mol | 55.6 °C |
| GATCTCTAAGGAGATC ((((((....)))))) | -34.9 kcal/mol | 53.8 °C |
| GATCTCTAATGAGATC ((((((....)))))) | -46.5 kcal/mol | 49.9 °C |
| GATCTCTATCGAGATC ((((((....)))))) | -39.4 kcal/mol | 51.1 °C |
| GATCTCTCATGAGATC ((((((....)))))) | -44.1 kcal/mol | 52.3 °C |
| GATCTCTCCCGAGATC ((((((....)))))) | -41.2 kcal/mol | 52.1 °C |
| GATCTCTCGGAGATC ((((((...)))))) | -37.1 kcal/mol | 55.6 °C |
| GATCTCTCTGAGATC ((((((...)))))) | -37.5 kcal/mol | 55.4 °C |
| GATCTCTGACGAGATC ((((((....)))))) | -30.5 kcal/mol | 50 °C |
| GATCTCTGAGAGATC ((((((...)))))) | -32.5 kcal/mol | 52.1 °C |
| GATCTCTGAGGAGATC ((((((....)))))) | -43.4 kcal/mol | 55.8 °C |
| GATCTCTGATGAGATC ((((((....)))))) | -33.3 kcal/mol | 51.3 °C |
| GATCTCTGTGAGATC ((((((...)))))) | -42.6 kcal/mol | 54.9 °C |
| GATCTCTGTTGAGATC ((((((....)))))) | -41 kcal/mol | 54.3 °C |
| GATCTCTTAGGAGATC ((((((....)))))) | -38.1 kcal/mol | 54.2 °C |
| GATCTCTTCGGAGATC ((((((....)))))) | -42.6 kcal/mol | 54.5 °C |
| GATCTCTTGAGAGATC ((((((....)))))) | -32.4 kcal/mol | 53.8 °C |
| GATCTCTTGCGAGATC ((((((....)))))) | -42.4 kcal/mol | 51.9 °C |
| GATCTGAAACAGATC ((((((...)))))) | -31.6 kcal/mol | 46.3 °C |
| GATCTGAAAGCAGATC ((((((....)))))) | -26.4 kcal/mol | 42.1 °C |
| GATCTGAACGCAGATC ((((((....)))))) | -26.1 kcal/mol | 46.3 °C |
| GATCTGAAGTCAGATC ((((((....)))))) | -39.1 kcal/mol | 47.7 °C |

| Sequence | folding enthalpy [1] | Tm [2] |
| --- | --- | --- |
| GATCTGAATCCAGATC ((((((....)))))) | -37.8 kcal/mol | 46 °C |
| GATCTGACAGCAGATC ((((((....)))))) | -28.6 kcal/mol | 44.7 °C |
| GATCTGACCCAGATC ((((((...)))))) | -37.4 kcal/mol | 47.7 °C |
| GATCTGACCTCAGATC ((((((....)))))) | -38.9 kcal/mol | 49.3 °C |
| GATCTGACGCAGATC ((((((...)))))) | -29.5 kcal/mol | 47.3 °C |
| GATCTGACGTCAGATC ((((((....)))))) | -42.6 kcal/mol | 55.5 °C |
| GATCTGACTCCAGATC ((((((....)))))) | -33.9 kcal/mol | 46.6 °C |
| GATCTGACTTCAGATC ((((((....)))))) | -34.2 kcal/mol | 49.2 °C |
| GATCTGAGACCAGATC ((((((....)))))) | -32.9 kcal/mol | 44.5 °C |
| GATCTGAGCACAGATC ((((((....)))))) | -29 kcal/mol | 49.5 °C |
| GATCTGAGCGCAGATC ((((((....)))))) | -24.7 kcal/mol | 48.5 °C |
| GATCTGAGGACAGATC ((((((....)))))) | -26.1 kcal/mol | 46.3 °C |
| GATCTGAGTCCAGATC ((((((....)))))) | -30 kcal/mol | 46.7 °C |
| GATCTGATACAGATC ((((((...)))))) | -39.4 kcal/mol | 48.7 °C |
| GATCTGATCACAGATC ((((((....)))))) | -36.8 kcal/mol | 50.4 °C |
| GATCTGCACACAGATC ((((((....)))))) | -43.9 kcal/mol | 51.6 °C |
| GATCTGCATCAGATC ((((((...)))))) | -30.6 kcal/mol | 47.8 °C |
| GATCTGCATCCAGATC ((((((....)))))) | -42 kcal/mol | 46.7 °C |
| GATCTGCCCCAGATC ((((((...)))))) | -33.6 kcal/mol | 49.2 °C |
| GATCTGCCGAAAGGCATC (((..(((....)))))) | -6.41 kcal/mol | 24.6 °C |
| GATCTGCCGACAGATC ((((((....)))))) | -29.7 kcal/mol | 50.1 °C |
| GATCTGCCTTCAGATC ((((((....)))))) | -30.7 kcal/mol | 49 °C |
| GATCTGCGAAAGCAATC (((.(((....)))))) | -12.2 kcal/mol | 27.8 °C |
| GATCTGCGGCAGATC ((((((...)))))) | -46.3 kcal/mol | 50.2 °C |
